Data set [1] can be described thus: Toxicity in ICR mouse assessed as morphological changes in liver at 20 mg/kg, po measured for 30 days by hematoxyin-eosin staining based analysis. The format is organism-based. As to conditions: in vivo, 720 h, time 30 day. The gist of the method: (§1)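 ICR mice (n = 6) were dosed orally at 20 mg/kg/day for 30 days, alongside vehicle-treated controls. Mortality and clinical signs were checked daily. At the end, body and organ weights were recorded. Heart, liver, spleen, lung and kidney were examined by hematoxylin and eosin staining.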

In data set [2] the target is T1, Fibroblast growth factor receptor (Homo sapiens) (UniProt P22607+P11362+P22455+P21802). Put plainly: Induction of FGFR degradation in human KATO III stomach cancer cell line assessed as reduction in PLCgamma phosphorylation at 50 nM measured for 6 hrs. It is filed as cell-based. The gist of the method: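 KATO III cells incubated 6 h with 50 nM compound, then stimulated with FGF1 for 10 min; pFGFR, pPLCγ1 (Tyr783) and pFRS2α immunoblotted.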
T1 sequence (P11362 whole entry, looked up): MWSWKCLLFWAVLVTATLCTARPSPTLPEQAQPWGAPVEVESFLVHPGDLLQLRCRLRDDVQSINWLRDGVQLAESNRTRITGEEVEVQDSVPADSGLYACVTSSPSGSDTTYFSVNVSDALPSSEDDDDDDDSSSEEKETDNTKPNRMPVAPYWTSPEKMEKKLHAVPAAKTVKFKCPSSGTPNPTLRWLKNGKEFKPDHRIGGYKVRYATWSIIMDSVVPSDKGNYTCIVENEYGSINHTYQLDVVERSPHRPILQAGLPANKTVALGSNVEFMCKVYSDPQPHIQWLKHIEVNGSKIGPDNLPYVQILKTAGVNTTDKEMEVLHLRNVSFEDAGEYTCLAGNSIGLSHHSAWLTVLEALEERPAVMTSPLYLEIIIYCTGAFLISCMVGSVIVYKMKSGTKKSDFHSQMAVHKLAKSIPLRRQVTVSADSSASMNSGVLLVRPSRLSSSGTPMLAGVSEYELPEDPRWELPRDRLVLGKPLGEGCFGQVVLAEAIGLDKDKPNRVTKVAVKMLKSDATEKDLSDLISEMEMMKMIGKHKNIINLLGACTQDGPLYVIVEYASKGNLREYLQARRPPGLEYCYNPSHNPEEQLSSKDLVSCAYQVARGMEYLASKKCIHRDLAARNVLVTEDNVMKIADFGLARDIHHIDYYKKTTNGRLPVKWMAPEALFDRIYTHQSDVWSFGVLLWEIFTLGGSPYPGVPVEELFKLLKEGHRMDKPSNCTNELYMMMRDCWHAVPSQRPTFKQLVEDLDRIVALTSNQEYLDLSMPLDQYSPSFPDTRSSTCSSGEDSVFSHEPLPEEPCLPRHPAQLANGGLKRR
T1 sequence (P21802 whole entry, looked up): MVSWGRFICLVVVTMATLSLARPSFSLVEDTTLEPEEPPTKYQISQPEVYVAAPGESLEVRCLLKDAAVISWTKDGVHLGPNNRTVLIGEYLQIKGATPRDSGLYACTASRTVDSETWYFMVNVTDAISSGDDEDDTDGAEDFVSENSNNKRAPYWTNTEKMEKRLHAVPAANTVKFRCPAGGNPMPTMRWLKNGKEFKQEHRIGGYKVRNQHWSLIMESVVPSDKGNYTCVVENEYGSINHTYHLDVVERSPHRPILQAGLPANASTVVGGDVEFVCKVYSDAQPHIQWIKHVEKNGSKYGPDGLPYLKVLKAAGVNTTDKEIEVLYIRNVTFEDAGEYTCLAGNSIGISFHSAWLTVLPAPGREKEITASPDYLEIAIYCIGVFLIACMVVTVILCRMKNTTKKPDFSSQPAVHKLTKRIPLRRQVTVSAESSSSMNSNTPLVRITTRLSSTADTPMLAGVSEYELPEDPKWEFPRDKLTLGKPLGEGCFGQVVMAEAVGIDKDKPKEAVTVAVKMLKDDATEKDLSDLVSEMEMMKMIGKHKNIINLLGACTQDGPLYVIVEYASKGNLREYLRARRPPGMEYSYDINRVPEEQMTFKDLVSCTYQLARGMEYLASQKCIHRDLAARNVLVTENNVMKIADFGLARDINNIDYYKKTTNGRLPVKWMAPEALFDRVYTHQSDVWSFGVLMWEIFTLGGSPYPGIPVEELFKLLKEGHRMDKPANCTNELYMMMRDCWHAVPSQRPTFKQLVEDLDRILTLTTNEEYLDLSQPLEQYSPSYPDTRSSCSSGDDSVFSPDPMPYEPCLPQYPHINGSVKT
T1 sequence (P22455 whole entry, looked up): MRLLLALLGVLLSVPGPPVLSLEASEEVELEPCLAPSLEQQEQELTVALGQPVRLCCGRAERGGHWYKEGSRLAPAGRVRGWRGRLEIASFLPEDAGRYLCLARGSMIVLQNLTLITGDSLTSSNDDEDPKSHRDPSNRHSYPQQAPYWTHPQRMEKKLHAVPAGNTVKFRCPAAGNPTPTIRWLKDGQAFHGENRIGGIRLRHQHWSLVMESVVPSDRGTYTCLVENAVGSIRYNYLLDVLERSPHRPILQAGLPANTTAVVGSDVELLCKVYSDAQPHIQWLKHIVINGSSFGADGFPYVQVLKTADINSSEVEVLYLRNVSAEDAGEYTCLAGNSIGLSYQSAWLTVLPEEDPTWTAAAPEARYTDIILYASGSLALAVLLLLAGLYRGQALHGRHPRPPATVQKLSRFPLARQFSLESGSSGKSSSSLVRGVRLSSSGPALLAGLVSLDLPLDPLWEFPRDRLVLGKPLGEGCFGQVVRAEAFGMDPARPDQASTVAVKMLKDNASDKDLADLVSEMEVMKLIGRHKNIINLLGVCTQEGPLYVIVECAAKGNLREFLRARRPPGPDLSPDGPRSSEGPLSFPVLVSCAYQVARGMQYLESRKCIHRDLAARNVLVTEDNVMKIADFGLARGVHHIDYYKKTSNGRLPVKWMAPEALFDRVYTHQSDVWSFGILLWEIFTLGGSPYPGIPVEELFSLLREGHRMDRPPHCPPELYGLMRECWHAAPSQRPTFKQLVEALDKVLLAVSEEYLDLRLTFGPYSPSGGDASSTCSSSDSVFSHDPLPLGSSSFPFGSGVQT
T1 sequence (P22607 whole entry, looked up): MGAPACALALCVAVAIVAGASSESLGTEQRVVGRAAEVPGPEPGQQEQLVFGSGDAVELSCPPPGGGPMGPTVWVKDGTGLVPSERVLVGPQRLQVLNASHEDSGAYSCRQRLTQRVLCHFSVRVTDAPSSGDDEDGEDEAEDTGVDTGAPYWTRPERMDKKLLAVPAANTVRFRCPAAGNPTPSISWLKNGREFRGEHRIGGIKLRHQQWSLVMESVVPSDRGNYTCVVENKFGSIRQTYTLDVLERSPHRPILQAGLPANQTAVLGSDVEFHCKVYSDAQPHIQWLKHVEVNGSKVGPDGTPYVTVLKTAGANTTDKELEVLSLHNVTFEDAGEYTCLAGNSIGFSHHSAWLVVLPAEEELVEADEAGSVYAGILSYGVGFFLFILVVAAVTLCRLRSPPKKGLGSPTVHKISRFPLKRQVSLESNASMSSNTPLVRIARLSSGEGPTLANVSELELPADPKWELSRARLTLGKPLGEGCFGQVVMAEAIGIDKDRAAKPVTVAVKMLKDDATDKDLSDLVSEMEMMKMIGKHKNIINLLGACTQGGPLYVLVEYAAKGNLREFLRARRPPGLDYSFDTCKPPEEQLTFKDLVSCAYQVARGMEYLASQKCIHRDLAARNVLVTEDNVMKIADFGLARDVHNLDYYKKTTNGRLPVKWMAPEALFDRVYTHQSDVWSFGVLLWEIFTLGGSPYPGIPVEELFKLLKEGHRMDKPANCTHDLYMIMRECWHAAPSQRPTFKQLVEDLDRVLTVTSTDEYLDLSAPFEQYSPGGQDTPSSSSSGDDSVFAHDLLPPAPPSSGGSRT

In data set [3] the test system is NCI-H716. Description: Antiproliferative activity against human NCI-H716 cells assessed as reduction in cell viability measured for 72 hrs by celltiter-glo reagent based assay. The format is functional. As to conditions: NCI-H716, 72 h. The gist of the method: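 Cancer lines KATO III, SNU16, NCI-H716, NCI-H1975, MV-4-11 and HEK293T treated 72 h; antiproliferative IC50 given as mean ± s.d. from three independent biological experiments.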
For orientation: Cellular ATP, detected with luciferase, serves as a proxy for viable cell number.

Data set [4] in a line: Cmax in mouse at 3 mg/kg, iv measured at 0.083 to 24 hrs by LC-MS/MS analysis. As to conditions: in vivo.
For data set [5], the target named is T2, Protein cereblon/Fibroblast growth factor receptor 2 (Homo sapiens, UniProt P21802+Q96SW2). Description: PROTAC activity at CRBN/FGFR2 in human KATO III stomach cancer cell line assessed as FGFR2 degradation by measuring FGFR2 expression level upto 100 nM by Western blotting analysis. As to conditions: time 12.0 hrs, TDE = time-dependent effect. The format is cell-based. The gist of the method:
(§2)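 KATO III cells treated 6 h across 0.5–10,000 nM (DMSO stock, final DMSO below 0.5%); FGFR2 immunoblotted, quantified as FGFR2/β-actin ratio normalized to DMSO-treated cells, three independent biological experiments; DC50 and Dmax derived from the curve.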
In general terms: Immunoblotting shows a protein as a band on a membrane.
Target sequence in this assay (P21802 22-821 limits assumed): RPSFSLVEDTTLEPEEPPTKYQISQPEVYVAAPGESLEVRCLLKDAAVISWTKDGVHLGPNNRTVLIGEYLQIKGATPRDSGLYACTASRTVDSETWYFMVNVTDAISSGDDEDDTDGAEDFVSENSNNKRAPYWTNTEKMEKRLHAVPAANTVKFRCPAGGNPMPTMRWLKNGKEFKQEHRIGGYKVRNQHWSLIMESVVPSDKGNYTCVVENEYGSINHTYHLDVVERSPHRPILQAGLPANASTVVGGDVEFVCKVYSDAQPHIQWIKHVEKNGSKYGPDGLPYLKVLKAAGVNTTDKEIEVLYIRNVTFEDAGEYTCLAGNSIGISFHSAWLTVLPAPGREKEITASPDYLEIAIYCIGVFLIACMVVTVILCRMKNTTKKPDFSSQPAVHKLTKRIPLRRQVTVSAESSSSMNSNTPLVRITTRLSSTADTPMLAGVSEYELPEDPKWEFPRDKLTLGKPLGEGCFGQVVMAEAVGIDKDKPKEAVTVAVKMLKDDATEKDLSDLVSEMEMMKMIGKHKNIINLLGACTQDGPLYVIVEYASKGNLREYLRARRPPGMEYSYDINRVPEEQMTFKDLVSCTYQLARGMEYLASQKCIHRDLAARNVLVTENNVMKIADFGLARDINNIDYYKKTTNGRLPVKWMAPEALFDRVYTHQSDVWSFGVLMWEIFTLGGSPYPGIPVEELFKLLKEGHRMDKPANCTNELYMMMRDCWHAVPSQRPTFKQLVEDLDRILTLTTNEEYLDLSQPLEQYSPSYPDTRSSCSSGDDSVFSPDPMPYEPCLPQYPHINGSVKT
Target sequence in this assay (Q96SW2 whole entry partner): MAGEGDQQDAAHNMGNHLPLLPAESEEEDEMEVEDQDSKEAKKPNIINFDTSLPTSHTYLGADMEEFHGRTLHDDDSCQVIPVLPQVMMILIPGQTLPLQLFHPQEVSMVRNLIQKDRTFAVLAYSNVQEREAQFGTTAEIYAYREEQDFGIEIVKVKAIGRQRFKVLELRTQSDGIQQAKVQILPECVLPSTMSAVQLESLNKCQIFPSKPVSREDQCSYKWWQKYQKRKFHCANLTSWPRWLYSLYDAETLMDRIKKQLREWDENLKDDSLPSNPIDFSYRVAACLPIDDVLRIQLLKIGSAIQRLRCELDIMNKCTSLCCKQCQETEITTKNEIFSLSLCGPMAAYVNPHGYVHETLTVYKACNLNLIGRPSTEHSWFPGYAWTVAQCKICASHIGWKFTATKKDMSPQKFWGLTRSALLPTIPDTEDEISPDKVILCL

Data set [6] concerns SNU-16. Description: Antitumor activity against human SNU-16 cells xenografted in BALB/c nude mouse assessed as tumor growth inhibition at 20 mg/kg, po administered for 15 days and measured on day 2. The note with it: SNU-16, 48 h, time 2 day, read-out: TGI. It is filed as functional. The essentials: (§3)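 Female BALB/c nude mice, 5 weeks old (20–22 g), s.c. right-flank SNU-16 implants, randomized by body weight into groups (n = 5) once tumours reached 50–100 mm3. Dosing 20 mg/kg/day intragastric in 0.5% CMC-Na for 15 d; vehicle controls. Tumour width and length measured every 2 days; tumours harvested 4 h after last dose and lysates immunoblotted for pFGFR, FGFR2, pPLCγ, pErk.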

The target in data set [7] is T1, Fibroblast growth factor receptor (Homo sapiens). Description: Induction of FGFR degradation in human KATO III stomach cancer cell line assessed as reduction in FGFR phosphorylation at A-loop Tyr656/657 residue at 25 nM measured for 6 hrs. It is filed as cell-based. The essentials:
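KATO III cells treated 6 h at the indicated concentrations with degrader or BGJ398; FGFR A-loop Tyr656/657 autophosphorylation monitored by immunoblot.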

The target of data set [8] is T2, Protein cereblon/Fibroblast growth factor receptor 2. Put plainly: PROTAC activity at CRBN/FGFR2 in human KATO III stomach cancer cell line assessed as FGFR2 degradation by measuring FGFR2 expression level at 100 to 500 nM measured for 6 hrs by Western blotting analysis. It is filed as cell-based. As to conditions: dose 100-500 nM. The gist of the method: as §2
Target sequence in this assay (P21802 22-821 limits assumed): as the sequence (P21802 22-821 limits assumed) above
Target sequence in this assay (Q96SW2 whole entry partner): as the sequence (Q96SW2 whole entry partner) above

For data set [9], the system named is SNU-16. Description: Antitumor activity against human SNU-16 cells xenografted in BALB/c nude mouse assessed as reduction in ERK1/2 phosphorylation in tumor at 20 mg/kg, po measured at 4 hrs. The format is functional, organism-based. The gist of the method: as §3
For orientation: Xenograft models place foreign cells or tissue in a host animal.

A short description of data set [10]: Half life in Sprague-Dawley rat at 20 mg/kg, po measured at 0.25 to 24 hrs by LC-MS/MS analysis. The note with it: in vivo, time 0.25-24 hrs. The format is ADME, organism-based. The essentials: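 Male Sprague Dawley rats, single dose i.v. 3 mg/kg or p.o. 20 mg/kg in 10% Solutol, 85% (10% HP-β-CD in saline), 5% DMSO, pH adjusted to 9–10.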
For data set [11], the target named is Mitogen-activated protein kinase kinase kinase 4 (Homo sapiens) (UniProt Q9Y6R4). Put plainly: Inhibition of partial length human MAP3K4 at 1000 nM by KINOMEscan analysis relative to control.
The nature of data set [12]: Tmax in Sprague-Dawley rat at 3 mg/kg, iv measured at 0.083 to 24 hrs by LC-MS/MS analysis. It is filed as ADME, organism-based. As to conditions: in vivo, time 0.083-24 hrs. The essentials:
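Male Sprague Dawley rats received a single dose of 3 mg/kg i.v. or 20 mg/kg p.o. Vehicle was 10% Solutol, 85% (10% HP-β-CD in saline) and 5% DMSO, adjusted to pH 9–10. Plasma was assayed by LC–MS/MS.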

A short description of data set [13]: AUC (0 to infinity) in mouse at 20 mg/kg, po measured at 0.25 to 24 hrs by LC-MS/MS analysis. As to conditions: in vivo.
In data set [14] the target is Fibroblast growth factor receptor 1 (Homo sapiens) (UniProt P11362). Put plainly: Induction of FGFR1 degradation in human NCI-H1581 cells at 100 nM measured for 6 hrs Western blot analysis relative to control. It is filed as cell-based. The essentials:
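NCI-H1581 (FGFR1), MCF7 (FGFR3) and Huh7 (FGFR4) cells, which endogenously express the isoforms, treated with 100 nM for 6 h; isoform levels by Western blot against β-actin, three biologically independent experiments.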

The target of data set [15] is T2, Protein cereblon/Fibroblast growth factor receptor 2. Put plainly: PROTAC activity at CRBN/FGFR2 in human KATO III stomach cancer cell line assessed as FGFR2 degradation by measuring FGFR2 expression level measured for 6 hrs by Western blotting analysis. It is filed as cell-based. The essentials: as §2
Target sequence in this assay (P21802 whole entry): as the sequence (P21802 whole entry, looked up) above
Target sequence in this assay (Q96SW2 whole entry): as the sequence (Q96SW2 whole entry partner) above
Data set [16] in a line: Toxicity in ICR mouse assessed as morphological changes in heart at 20 mg/kg, po measured for 30 days by hematoxyin-eosin staining based analysis. It is filed as organism-based. As to conditions: in vivo, 720 h, time 30 day. The gist of the method: as §1
The nature of data set [17]: Oral bioavailability in mice at 20 mg/kg measured at 0.25 to 24 hrs by LC-MS/MS analysis. The note with it: mouse, in vivo.
The subject of data set [18] is BaF3. Put plainly: Antiproliferative activity against mouse BaF3 cells expressing Tel-FGFR1 assessed as cell growth inhibition measured after 72 hrs by celltiter-glo reagent based assay. The format is functional. The note with it: BaF3, 72 h. The gist of the method:
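Ba/F3 cells stably expressing cytoplasmic TEL-FGFR1, -2, -3 or -4 fusions were treated in 96-well format, final DMSO 0.1%, for 72 h. Viability read by CellTiter-Glo luminescence after 10 min at room temperature. Inhibition calculated from blank- and control-corrected RLU; IC50 from 4-parameter concentration–response fit.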

For data set [19], the target named is Fibroblast growth factor receptor 2 (Homo sapiens) (UniProt P21802). Description: Inhibition of partial length human FGFR2 at 1000 nM by KINOMEscan analysis relative to control. The essentials:
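97-kinase scanEDGE panel screened at 1000 nM; results reported as % Ctrl, lower values meaning stronger inhibition.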

What is called IC50 is the midpoint of a concentration-inhibition curve. The term Cmax denotes the peak of the concentration-time curve. In general, half-life refers to how long it takes for the measured level to halve. Higher therefore signals slow loss. As usually defined, the inhibition is how much of the control response was suppressed. A low value points to a response near the control. By Tmax is commonly meant the time at which the peak concentration occurs. The AUC(0-inf) is the area under the concentration-time curve extrapolated to infinity. As usually defined, the DC50 is the midpoint of the concentration-degradation curve. One may read the bioavailability as the share of a dose that reaches the circulation, judged against a reference dose that is usually intravenous.

Activity calls are given as the source filed them. The calls are words filed in the database; no cut-off is given here.

Chain of Fibroblast growth factor receptor 2 (Homo sapiens) (P21802 22-821 limits assumed): as the sequence (P21802 22-821 limits assumed) above

On to `COc1cc(OC)c(Cl)c(NC(=O)N(C)c2cc(Nc3ccc(N4CCN(C(=O)C5CCN(c6ccc7c(c6)C(=O)N(C6CCC(=O)NC6=O)C7=O)CC5)CC4)cc3)ncn2)c1Cl` (centres undefined), for which the Activity entry is “Non-Toxic” in [1]; “Tde” in data set [5]; 70% in data set [8]; 43% in data set [14]; “Non-Toxic” in data set [16]. The outcome in data set [2], in [7] and in data set [9] was Active. Moreover, the IC50 in [3] stood at 3.2 nM; in data set [18], 125 nM. The molecule also showed a Cmax in data set [4] of 655 ng/mL. The inhibition in vivo at 20 mg/kg in data set [6] stood at 63.1%. Also, the half-life in data set [10] was 88.2 min. For the same molecule, the inhibition in data set [11] amounted to 45%; in data set [19], 87%. In addition, the Tmax in data set [12] was determined as 4.98 min. The same molecule displayed an AUC(0-inf) in [13] of 387 ng·h/mL. For the same molecule, in data set [15], the DC50 amounted to 11.8 nM. The molecule further came in with a bioavailability in [17] of 13.1%.
